Laboratory results published in ChEMBL document CHEMBL4842318, “A γ-lactam siderophore antibiotic effective against multidrug-resistant Pseudomonas aeruginosa, Klebsiella pneumoniae, and Acinetobacter spp” (Eur J Med Chem, 2021).
Values after ≈ are worked out from the molar mass of the structure shown.

Experiments:
Acinetobacter baumannii [1] = assay: Antibacterial activity against 98 member subset of carbapenem resistant Acinetobacter baumannii assessed as assessed as inhibition of bacterial growth by microdilution method; assay type: functional
How it was run: (§1)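 Broth microdilution in Chelex-treated, iron-depleted cation-adjusted Mueller-Hinton broth, following the protocol used for siderophore-containing antibiotics; inoculum lowered to 6 × 10^4 cfu/mL; MIC read as growth inhibition, in μg/mL.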

[2] = Inhibition of Acinetobacter sp. strain ATCC 27244 PBP3 expressed in Escherichia coli BL21 (DE3) assessed as reduction in fluorescence intensity using Bocillin-protein as fluorescent substrate by SDS PAGE analysis
Acinetobacter baumannii [3] = assay: Antibacterial activity against panel of 198 clinical isolates Acinetobacter baumannii assessed as inhibition of bacterial growth by microdilution method; assay type: functional
Pseudomonas aeruginosa [4] = assay: Antibacterial activity against wild type Pseudomonas aeruginosa isolate PR-680 leucine at 533 residue assessed as inhibition of bacterial growth by microdilution method; assay type: functional
How it was run: (§2)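 Broth microdilution MIC in iron-depleted (Chelex resin-treated) cation-adjusted Mueller-Hinton broth, following the protocol used for siderophore-containing antibiotics. Inoculum was lowered to 6 × 10^4 cfu/mL.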

Pseudomonas aeruginosa [5] = assay: Antibacterial activity against wild type Pseudomonas aeruginosa isolate PR-545 assessed as inhibition of bacterial growth by microdilution method; assay type: functional; how it was run: as §2
Pseudomonas aeruginosa [6] = assay: Antibacterial activity against wild type Pseudomonas aeruginosa isolate PR-503 assessed as inhibition of bacterial growth by microdilution method; assay type: functional; how it was run: as §2
Pseudomonas aeruginosa [7] = assay: Antibacterial activity against wild type Pseudomonas aeruginosa isolate PR-677 assessed as inhibition of bacterial growth by microdilution method; assay type: functional; how it was run: as §2
Pseudomonas aeruginosa [8] = assay: Antibacterial activity against wild type Pseudomonas aeruginosa isolate PR-606 assessed as inhibition of bacterial growth by microdilution method; assay type: functional; how it was run: as §2
Pseudomonas aeruginosa [9] = assay: Antibacterial activity against wild type Pseudomonas aeruginosa isolate PR-548 assessed as inhibition of bacterial growth by microdilution method; assay type: functional; how it was run: as §2
Pseudomonas aeruginosa [10] = assay: Antibacterial activity against Pseudomonas aeruginosa isolate PR-627 leucine at 533 residue assessed as inhibition of bacterial growth by microdilution method; assay type: functional; how it was run: as §1
Pseudomonas aeruginosa [11] = assay: Antibacterial activity against Pseudomonas aeruginosa AR-BANK#0229; assay type: functional; how it was run: as §1
Pseudomonas aeruginosa [12] = assay: Antibacterial activity against wild type Pseudomonas aeruginosa isolate PR-604 assessed as inhibition of bacterial growth by microdilution method; assay type: functional; how it was run: as §2
Pseudomonas aeruginosa [13] = assay: Antibacterial activity against wild type Pseudomonas aeruginosa isolate PR-567 assessed as inhibition of bacterial growth by microdilution method; assay type: functional; how it was run: as §2
Pseudomonas aeruginosa [14] = assay: Antibacterial activity against wild type Pseudomonas aeruginosa isolate PR-673 leucine at 533 residue assessed as inhibition of bacterial growth by microdilution method; assay type: functional; how it was run: as §2
Pseudomonas aeruginosa [15] = assay: Antibacterial activity against wild type Pseudomonas aeruginosa isolate PR-688 leucine at 533 residue assessed as inhibition of bacterial growth by microdilution method; assay type: functional; how it was run: as §2
Pseudomonas aeruginosa [16] = assay: Antibacterial activity against wild type Pseudomonas aeruginosa isolate PR-636 leucine at 533 residue assessed as inhibition of bacterial growth by microdilution method; assay type: functional; how it was run: as §2
Pseudomonas aeruginosa [17] = assay: Antibacterial activity against wild type Pseudomonas aeruginosa isolate PR-638 assessed as inhibition of bacterial growth by microdilution method; assay type: functional; how it was run: as §2
Pseudomonas aeruginosa [18] = assay: Antibacterial activity against wild type Pseudomonas aeruginosa isolate PR-635 assessed as inhibition of bacterial growth by microdilution method; assay type: functional; how it was run: as §2
Pseudomonas aeruginosa [19] = assay: Antibacterial activity against wild type Pseudomonas aeruginosa isolate PR-699 assessed as inhibition of bacterial growth by microdilution method; assay type: functional; how it was run: as §2
Pseudomonas aeruginosa [20] = assay: Antibacterial activity against wild type Pseudomonas aeruginosa isolate PR-676 assessed as inhibition of bacterial growth by microdilution method; assay type: functional; how it was run: as §2
Pseudomonas aeruginosa [21] = assay: Antibacterial activity against wild type Pseudomonas aeruginosa isolate PR-672 assessed as inhibition of bacterial growth by microdilution method; assay type: functional; how it was run: as §2
Pseudomonas aeruginosa [22] = assay: Antibacterial activity against wild type Pseudomonas aeruginosa isolate PR-668 leucine at 533 residue assessed as inhibition of bacterial growth by microdilution method; assay type: functional; how it was run: as §2
Pseudomonas aeruginosa [23] = assay: Antibacterial activity against wild type Pseudomonas aeruginosa isolate PR-651 leucine at 533 residue assessed as inhibition of bacterial growth by microdilution method; assay type: functional; how it was run: as §2
Pseudomonas aeruginosa [24] = assay: Antibacterial activity against Pseudomonas aeruginosa isolate PR-564 leucine at 533 residue assessed as inhibition of bacterial growth by microdilution method; assay type: functional; how it was run: as §1
[25] = Antibacterial activity against carbapenem susceptible Acinetobacter nosocomialis isolate PR-365 assessed as bacterial growth inhibition by microdilution method; assay type: functional; how it was run: as §2
Acinetobacter baumannii [26] = assay: Antibacterial activity against carbapenem susceptible Acinetobacter baumannii isolate PR-452 assessed as bacterial growth inhibition by microdilution method; assay type: functional; how it was run: as §2
Acinetobacter baumannii [27] = assay: Antibacterial activity against carbapenem resistant Acinetobacter baumannii isolate PR-459 assessed as bacterial growth inhibition by microdilution method; assay type: functional; how it was run: as §1
[28] = Antibacterial activity against carbapenem susceptible Acinetobacter nosocomialis isolate PR-491 assessed as bacterial growth inhibition by microdilution method; assay type: functional; how it was run: as §2
Acinetobacter baumannii [29] = assay: Antibacterial activity against carbapenem resistant Acinetobacter baumannii isolate PR-345 assessed as bacterial growth inhibition by microdilution method; assay type: functional; how it was run: as §1
Acinetobacter baumannii [30] = assay: Antibacterial activity against carbapenem susceptible Acinetobacter baumannii isolate PR-434 assessed as bacterial growth inhibition by microdilution method; assay type: functional; how it was run: as §2
Acinetobacter baumannii [31] = assay: Antibacterial activity against carbapenem resistant Acinetobacter baumannii isolate PR-380 assessed as bacterial growth inhibition by microdilution method; assay type: functional; how it was run: as §1
Acinetobacter baumannii [32] = assay: Antibacterial activity against carbapenem resistant Acinetobacter baumannii isolate PR-342 assessed as bacterial growth inhibition by microdilution method; assay type: functional; how it was run: as §1
Acinetobacter baumannii [33] = assay: Antibacterial activity against carbapenem resistant Acinetobacter baumannii isolate PR-314 assessed as bacterial growth inhibition by microdilution method; assay type: functional; how it was run: as §1
Acinetobacter baumannii [34] = assay: Antibacterial activity against carbapenem resistant Acinetobacter baumannii isolate PR-387 assessed as bacterial growth inhibition by microdilution method; assay type: functional; how it was run: as §1
[35] = Antibacterial activity against carbapenem susceptible Acinetobacter nosocomialis isolate PR-412 assessed as bacterial growth inhibition by microdilution method; assay type: functional; how it was run: as §2
[36] = Antibacterial activity against carbapenem susceptible Acinetobacter nosocomialis isolate PR-362 assessed as bacterial growth inhibition by microdilution method; assay type: functional; how it was run: as §2
Acinetobacter baumannii [37] = assay: Antibacterial activity against carbapenem resistant Acinetobacter baumannii isolate PR-482 assessed as bacterial growth inhibition by microdilution method; assay type: functional; how it was run: as §1
Acinetobacter baumannii [38] = assay: Antibacterial activity against carbapenem susceptible Acinetobacter baumannii isolate PR-340 assessed as bacterial growth inhibition by microdilution method; assay type: functional; how it was run: as §2
Acinetobacter baumannii [39] = assay: Antibacterial activity against carbapenem resistant Acinetobacter baumannii isolate PR-319 assessed as bacterial growth inhibition by microdilution method; assay type: functional; how it was run: as §1
Acinetobacter baumannii [40] = assay: Antibacterial activity against carbapenem resistant Acinetobacter baumannii isolate PR-399 assessed as bacterial growth inhibition by microdilution method; assay type: functional; how it was run: as §1
Acinetobacter baumannii [41] = assay: Antibacterial activity against carbapenem resistant Acinetobacter baumannii isolate PR-401 assessed as bacterial growth inhibition by microdilution method; assay type: functional; how it was run: as §1
Acinetobacter baumannii [42] = assay: Antibacterial activity against carbapenem resistant Acinetobacter baumannii isolate PR-423 assessed as bacterial growth inhibition by microdilution method; assay type: functional; how it was run: as §1
Acinetobacter baumannii [43] = assay: Antibacterial activity against carbapenem resistant Acinetobacter baumannii isolate PR-325 assessed as bacterial growth inhibition by microdilution method; assay type: functional; how it was run: as §1
Acinetobacter baumannii [44] = assay: Antibacterial activity against carbapenem resistant Acinetobacter baumannii isolate PR-384 assessed as bacterial growth inhibition by microdilution method; assay type: functional; how it was run: as §1
Acinetobacter baumannii [45] = assay: Antibacterial activity against carbapenem susceptible Acinetobacter baumannii isolate PR-464 assessed as bacterial growth inhibition by microdilution method; assay type: functional; how it was run: as §2
Acinetobacter baumannii [46] = assay: Antibacterial activity against carbapenem resistant Acinetobacter baumannii isolate PR-326 assessed as bacterial growth inhibition by microdilution method; assay type: functional; how it was run: as §1
Acinetobacter baumannii [47] = assay: Antibacterial activity against carbapenem resistant Acinetobacter baumannii isolate PR-351 assessed as bacterial growth inhibition by microdilution method; assay type: functional; how it was run: as §1

C[C@H]1[C@H](NC(=O)/C(=N\OC(C)(C)C(=O)O)c2csc(N)n2)C(=O)N1S(=O)(=O)O [AZTREONAM]
MIC50 (Acinetobacter baumannii [1]): > 32 µg/mL
MIC90 (Acinetobacter baumannii [1]): > 32 µg/mL

C[C@@H](O)[C@H]1C(=O)N2C(C(=O)O)=C(S[C@@H]3CN[C@H](CNS(N)(=O)=O)C3)[C@H](C)[C@H]12 [DORIPENEM]
IC50 [2]: 2.3 µM

C[C@@H](O)[C@H]1C(=O)N2C(C(=O)O)=C(S[C@@H]3CN[C@H](C(=O)N(C)C)C3)[C@H](C)[C@H]12 [MEROPENEM]
MIC50 (Acinetobacter baumannii [3]): 8 µg/mL (≈ 20.9 µM)
MIC90 (Acinetobacter baumannii [3]): > 64 µg/mL
MIC90 (Acinetobacter baumannii [1]): > 64 µg/mL

CC(C)(O/N=C(\C(=O)N[C@H]1CN2CC(C(=O)NCCN3C(=O)c4cc(O)c(O)cc4C3=O)=C(C(=O)O)N2C1=O)c1csc(N)n1)C(=O)O (stereo in doubt)
MIC (Pseudomonas aeruginosa [4]): > 16 µg/mL
MIC (Pseudomonas aeruginosa [5]): ≤ 0.25 µg/mL
MIC (Pseudomonas aeruginosa [6]): 16 µg/mL (≈ 23.3 µM)
MIC (Pseudomonas aeruginosa [7]): 16 µg/mL (≈ 23.3 µM)
MIC (Pseudomonas aeruginosa [8]): 16 µg/mL (≈ 23.3 µM)
MIC (Pseudomonas aeruginosa [9]): ≤ 0.25 µg/mL
MIC (Pseudomonas aeruginosa [10]): > 16 µg/mL
MIC (Pseudomonas aeruginosa [11]): 0.25 µg/mL (≈ 0.364 µM)
MIC (Pseudomonas aeruginosa [12]): ≤ 0.25 µg/mL
MIC (Pseudomonas aeruginosa [13]): ≤ 0.25 µg/mL
MIC (Pseudomonas aeruginosa [14]): > 16 µg/mL
MIC (Pseudomonas aeruginosa [15]): > 16 µg/mL
MIC (Pseudomonas aeruginosa [16]): > 16 µg/mL
MIC (Pseudomonas aeruginosa [17]): > 16 µg/mL
MIC (Pseudomonas aeruginosa [18]): 16 µg/mL (≈ 23.3 µM)
MIC (Pseudomonas aeruginosa [19]): > 16 µg/mL
MIC (Pseudomonas aeruginosa [20]): 16 µg/mL (≈ 23.3 µM)
MIC (Pseudomonas aeruginosa [21]): ≤ 0.25 µg/mL
MIC (Pseudomonas aeruginosa [22]): > 16 µg/mL
MIC (Pseudomonas aeruginosa [23]): > 16 µg/mL
MIC (Pseudomonas aeruginosa [24]): > 16 µg/mL

CC(C)(O/N=C(\C(=O)N[C@@H]1C(=O)N2C(C(=O)[O-])=C(C[n+]3ccccc3)CS[C@H]12)c1csc(N)n1)C(=O)O [CEFTAZIDIME]
MIC50 (Acinetobacter baumannii [3]): 64 µg/mL (≈ 117 µM)
MIC90 (Acinetobacter baumannii [3]): > 64 µg/mL
MIC50 (Acinetobacter baumannii [1]): > 64 µg/mL
MIC90 (Acinetobacter baumannii [1]): > 64 µg/mL

CC1(C)[C@H](C(=O)O)N2C(=O)C[C@H]2S1(=O)=O [SULBACTAM]
MIC [25]: 1 µg/mL
MIC (Acinetobacter baumannii [26]): 1 µg/mL
MIC (Acinetobacter baumannii [27]): 32 µg/mL
MIC [28]: 2 µg/mL
MIC (Acinetobacter baumannii [29]): 16 µg/mL
MIC (Acinetobacter baumannii [30]): 8 µg/mL
MIC (Acinetobacter baumannii [31]): 16 µg/mL
MIC (Acinetobacter baumannii [32]): > 32 µg/mL
MIC (Acinetobacter baumannii [33]): 16 µg/mL
MIC (Acinetobacter baumannii [34]): 16 µg/mL
MIC [35]: 2 µg/mL
MIC [36]: 1 µg/mL
MIC (Acinetobacter baumannii [37]): 32 µg/mL
MIC (Acinetobacter baumannii [38]): 4 µg/mL
MIC (Acinetobacter baumannii [39]): > 32 µg/mL
MIC (Acinetobacter baumannii [40]): 16 µg/mL
MIC (Acinetobacter baumannii [41]): 16 µg/mL
MIC (Acinetobacter baumannii [42]): 16 µg/mL
MIC (Acinetobacter baumannii [43]): 32 µg/mL
MIC (Acinetobacter baumannii [44]): 16 µg/mL
MIC (Acinetobacter baumannii [45]): 1 µg/mL
MIC (Acinetobacter baumannii [46]): 2 µg/mL
MIC (Acinetobacter baumannii [47]): 16 µg/mL
